Test results taken from ChEMBL document CHEMBL1153268 (Bioorg Med Chem Lett, 2009).
Active and inactive are the calls of the source. The rule behind the calls is not given here.

Legend:
[1] = target: T1, Neurotensin receptor type 1 (Homo sapiens, UniProt P30989); experiment: Agonist activity at NTR1 expressed in CHOK1 cells assessed as stimulation of calcium mobilization at 10 uM relative to neurotensin; format: functional, cell-based; conditions: CHO-K1
Outline: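 CHO-K1 cells stably expressing NTR1, plated 20,000/well 24 h before assay, washed and loaded with calcium-4 dye in HBSS/20 mM HEPES/2 mM probenecid, 1 h, 37 °C, 5% CO2. Compound added at 10 μM final (1% DMSO), triplicate.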

[2] = target: T1, Neurotensin receptor type 1; experiment: Agonist activity at NTR1 expressed in CHOK1 cells by calcium mobilization assay; format: functional, cell-based, CHO-K1

T1 sequence (P30989 whole entry): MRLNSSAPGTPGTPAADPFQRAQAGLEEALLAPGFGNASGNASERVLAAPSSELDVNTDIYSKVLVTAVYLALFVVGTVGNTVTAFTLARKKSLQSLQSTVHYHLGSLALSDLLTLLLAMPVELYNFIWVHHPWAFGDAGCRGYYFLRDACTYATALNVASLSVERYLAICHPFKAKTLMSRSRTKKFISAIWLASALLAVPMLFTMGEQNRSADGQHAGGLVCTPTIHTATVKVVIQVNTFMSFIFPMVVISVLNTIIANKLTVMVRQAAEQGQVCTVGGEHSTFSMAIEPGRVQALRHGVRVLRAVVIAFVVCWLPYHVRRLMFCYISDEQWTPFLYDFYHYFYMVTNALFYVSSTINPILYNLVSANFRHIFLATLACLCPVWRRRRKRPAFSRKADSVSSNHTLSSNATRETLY

Row | Compound | Activity [1] | EC50 [2] [nM]
1 | CCCC[C@H](NC(=O)c1cc(-c2c(OC)cccc2OC)n(-c2ccnc3cc(Cl)ccc23)n1)C(=O)O | 20% | –
2 | CC[C@H](C)[C@H](NC(=O)c1cc(-c2c(OC)cccc2OC)n(-c2ccnc3cc(Cl)ccc23)n1)C(=O)O | inactive | –
3 | COc1cccc(OC)c1-c1cc(C(=O)N[C@@H](Cc2ccccc2)C(=O)O)nn1-c1ccnc2cc(Cl)ccc12 | inactive | –
4 | COc1cccc(OC)c1-c1cc(C(=O)N[C@@H](CC(C)C)C(=O)O)nn1-c1cccc2ccccc12 | inactive | –
5 | CCC[C@H](NC(=O)c1cc(-c2c(OC)cccc2OC)n(-c2ccnc3cc(Cl)ccc23)n1)C(=O)O | 18% | –
6 | COc1ccccc1-c1cc(C(=O)N[C@@H](CC(C)C)C(=O)O)nn1-c1ccnc2cc(Cl)ccc12 | 86% | 220
7 | COc1cccc(OC)c1-c1cc(C(=O)N[C@H](C(=O)O)C2CCCCC2)nn1-c1ccnc2cc(Cl)ccc12 | inactive | –
8 | CC(C)CC(NC(=O)OCC1c2ccccc2-c2ccccc21)C(=O)O (stereo not given) | – | 216
9 | CC(C)C[C@H](NC(=O)c1cc(-c2ccccc2)n(-c2ccnc3cc(Cl)ccc23)n1)C(=O)O | 62% | 2040
10 | COc1cccc(OC)c1-c1cc(C(=O)NCC(=O)O)nn1-c1ccnc2cc(Cl)ccc12 | inactive | –
11 | CC[C@H](NC(=O)c1cc(-c2c(OC)cccc2OC)n(-c2ccnc3cc(Cl)ccc23)n1)C(=O)O | 11% | –
12 | CC(C)C[C@H](NC(=O)Cn1ccc2cc(NS(=O)(=O)c3cccc4cccnc34)ccc21)C(=O)O | – | 178
13 | COc1cccc(OC)c1-c1cc(C(=O)N[C@H](CC(C)C)C(=O)O)nn1-c1ccnc2cc(Cl)ccc12 | 57% | 986
14 | COc1cccc(OC)c1-c1cc(C(=O)N[C@H](C(=O)O)C(C)C)nn1-c1ccnc2cc(Cl)ccc12 | 5% | –
15 | CC(C)C[C@H](NC(=O)c1cc(-c2ccccc2OC(F)(F)F)n(-c2ccnc3cc(Cl)ccc23)n1)C(=O)O | 84% | 1210
16 | COc1cccc(OC)c1-c1cc(C(=O)N[C@@H](CC(C)C)C(=O)O)nn1-c1ccnc2cc(Cl)ccc12 | – | 67
